Results published in ChEMBL document CHEMBL4406846, “Development of novel multipotent compounds modulating endocannabinoid and dopaminergic systems” (Eur J Med Chem, 2019).
≈ marks a conversion by molar mass, not a printed value. Calls of active or inactive are those of the source. No cut-off for these calls is given here.

Key:
[1] = target: T1, Fatty-acid amide hydrolase 1 (Mus musculus, UniProt O08914); assay: Inhibition of FAAH in mouse brain membranes using [14C]-AEA as substrate incubated for 15 mins by scintillation counting method; assay type: cell membranes
T1 sequence (O08914 whole entry): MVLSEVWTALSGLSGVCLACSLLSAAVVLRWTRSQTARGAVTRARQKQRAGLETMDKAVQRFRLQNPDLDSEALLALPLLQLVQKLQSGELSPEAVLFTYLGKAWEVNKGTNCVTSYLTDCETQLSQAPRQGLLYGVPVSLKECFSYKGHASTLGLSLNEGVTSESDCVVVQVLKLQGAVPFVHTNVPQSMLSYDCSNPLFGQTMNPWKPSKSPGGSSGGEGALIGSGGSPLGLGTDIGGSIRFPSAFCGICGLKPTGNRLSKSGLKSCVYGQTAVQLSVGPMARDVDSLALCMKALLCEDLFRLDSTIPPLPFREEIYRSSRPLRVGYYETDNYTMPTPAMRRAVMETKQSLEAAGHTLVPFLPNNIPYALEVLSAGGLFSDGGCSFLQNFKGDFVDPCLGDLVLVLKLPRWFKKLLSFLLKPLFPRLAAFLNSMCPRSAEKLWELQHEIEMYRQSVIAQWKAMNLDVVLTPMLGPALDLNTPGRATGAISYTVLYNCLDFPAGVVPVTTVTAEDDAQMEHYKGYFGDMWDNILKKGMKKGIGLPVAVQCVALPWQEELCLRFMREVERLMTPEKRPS

[2] = target: T1, Fatty-acid amide hydrolase 1; assay: Inhibition of FAAH in mouse brain membranes assessed as inhibitory constant using [14C]-AEA as substrate incubated for 15 mins by scintillation counting method; assay type: cell membranes
Procedure, shortened: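 Mouse brain incubated with 10 μM [¹⁴C]AEA at 37 °C for 15 min, pH 9.0, compound added to the medium. Stopped with chloroform/methanol 2:1; [¹⁴C]ethanolamine released into the aqueous phase measured. Mean of at least three experiments.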

D(2) dopamine receptor = D(2) dopamine receptor (Homo sapiens, UniProt P14416); assay: Displacement of [3H]-spiperone from human D2 receptor expressed in CHO cells co-expressing Galpha16 incubated for 120 mins by liquid scintillation counting method; assay type: cell-based
Sequence of D(2) dopamine receptor (P14416 whole entry): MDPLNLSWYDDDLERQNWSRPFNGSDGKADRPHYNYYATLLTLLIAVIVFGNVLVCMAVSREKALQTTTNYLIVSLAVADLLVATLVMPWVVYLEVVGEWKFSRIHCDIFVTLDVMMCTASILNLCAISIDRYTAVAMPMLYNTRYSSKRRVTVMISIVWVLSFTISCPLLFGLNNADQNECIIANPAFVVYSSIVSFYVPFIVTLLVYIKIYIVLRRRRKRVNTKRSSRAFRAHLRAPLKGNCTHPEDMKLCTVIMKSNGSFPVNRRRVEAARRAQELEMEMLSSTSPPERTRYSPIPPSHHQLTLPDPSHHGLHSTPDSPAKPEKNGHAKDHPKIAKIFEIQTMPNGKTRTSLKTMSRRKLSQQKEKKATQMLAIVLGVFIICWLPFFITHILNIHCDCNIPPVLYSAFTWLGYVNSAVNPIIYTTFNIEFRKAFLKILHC
Procedure, shortened: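 Membranes from CHO cells expressing hD2 with Gα16; 2 μg protein/well, 0.08 nM [³H]-spiperone final, 23 °C for 120 min. Stopped by rapid filtration on PEI-soaked GF/B filters, bound radioactivity counted; Ki by Cheng-Prusoff; at least three experiments.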

D(3) dopamine receptor = D(3) dopamine receptor (Homo sapiens, UniProt P35462); assay: Displacement of [3H]-spiperone from human D3 receptor expressed in CHO cells co-expressing Galpha16 incubated for 120 mins by liquid scintillation counting method; assay type: cell-based
Sequence of D(3) dopamine receptor (P35462 whole entry): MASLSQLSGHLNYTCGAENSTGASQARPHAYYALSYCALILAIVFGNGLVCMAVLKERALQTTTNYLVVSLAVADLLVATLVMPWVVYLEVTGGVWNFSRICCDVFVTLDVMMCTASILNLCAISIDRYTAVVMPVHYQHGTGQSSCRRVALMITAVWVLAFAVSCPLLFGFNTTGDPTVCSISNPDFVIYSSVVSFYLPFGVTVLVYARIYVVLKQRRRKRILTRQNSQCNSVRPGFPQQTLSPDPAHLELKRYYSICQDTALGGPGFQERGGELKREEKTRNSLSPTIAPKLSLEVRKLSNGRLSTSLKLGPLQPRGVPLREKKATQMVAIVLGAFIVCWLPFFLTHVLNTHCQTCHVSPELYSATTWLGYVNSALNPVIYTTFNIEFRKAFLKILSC

[3] = target: Voltage-gated inwardly rectifying potassium channel KCNH2 (Homo sapiens, UniProt Q12809); assay: Inhibition of human ERG expressed in HEK293 cells […] by patch clamp assay; assay type: cell-based
Sequence of Voltage-gated inwardly rectifying potassium channel KCNH2 (Q12809 whole entry): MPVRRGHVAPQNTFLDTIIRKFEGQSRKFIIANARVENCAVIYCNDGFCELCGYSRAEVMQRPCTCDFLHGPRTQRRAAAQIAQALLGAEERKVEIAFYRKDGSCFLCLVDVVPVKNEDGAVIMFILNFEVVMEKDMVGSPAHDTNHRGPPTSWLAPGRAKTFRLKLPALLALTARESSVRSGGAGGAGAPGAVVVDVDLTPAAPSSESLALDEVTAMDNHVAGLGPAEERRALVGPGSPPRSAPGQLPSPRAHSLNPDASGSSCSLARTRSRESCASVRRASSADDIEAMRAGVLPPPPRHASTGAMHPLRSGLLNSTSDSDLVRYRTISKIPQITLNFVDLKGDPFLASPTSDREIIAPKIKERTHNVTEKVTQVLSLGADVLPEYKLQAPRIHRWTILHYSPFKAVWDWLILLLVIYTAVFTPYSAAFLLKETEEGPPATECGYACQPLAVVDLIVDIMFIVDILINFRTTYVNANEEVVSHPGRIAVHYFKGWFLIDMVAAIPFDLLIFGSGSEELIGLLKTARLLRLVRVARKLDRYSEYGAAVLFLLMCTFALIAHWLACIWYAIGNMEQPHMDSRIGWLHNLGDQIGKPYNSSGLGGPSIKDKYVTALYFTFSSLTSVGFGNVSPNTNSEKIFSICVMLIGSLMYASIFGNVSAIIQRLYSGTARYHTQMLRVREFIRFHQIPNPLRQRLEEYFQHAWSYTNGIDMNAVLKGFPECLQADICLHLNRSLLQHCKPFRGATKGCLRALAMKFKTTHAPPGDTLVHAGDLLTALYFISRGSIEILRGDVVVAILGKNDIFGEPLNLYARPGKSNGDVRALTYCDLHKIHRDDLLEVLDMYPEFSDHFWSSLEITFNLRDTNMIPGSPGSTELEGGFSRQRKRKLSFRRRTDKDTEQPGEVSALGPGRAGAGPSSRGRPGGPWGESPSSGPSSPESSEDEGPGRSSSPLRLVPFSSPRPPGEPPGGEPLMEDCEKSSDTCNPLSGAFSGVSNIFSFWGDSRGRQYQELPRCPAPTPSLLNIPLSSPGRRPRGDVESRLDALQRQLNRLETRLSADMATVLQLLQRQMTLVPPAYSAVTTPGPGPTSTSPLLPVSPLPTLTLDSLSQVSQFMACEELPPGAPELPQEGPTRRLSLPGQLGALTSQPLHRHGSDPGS
Procedure, shortened: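 HEK293 cells stably expressing hERG under a tetracycline-inducible promoter (10 μg/mL tetracycline for 24, 48 or 72 h). Automated patch clamp, tail current; 0.1, 1 and 10 μM in 0.1% DMSO after 3 min vehicle, 5 min exposure. Residual current vs vehicle gives % inhibition; IC50 estimated; at least two cells.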

[4] = Solubility of compound in DMSO at pH 3 incubated for […] by HPLC/UV/DAD analysis; assay type: physicochemical
Procedure, shortened: (§1)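 10 mM DMSO stock diluted to 250 μM (2.5% DMSO) in 50 mM acetic acid (pH 3.0) or 50 mM PBS (pH 7.4). Shaken 24 h at 25 °C, filtered, diluted 1:2 and quantified by HPLC-UV at 254 nm against a 250 μM standard; triplicate average.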

[5] = Chemical stability of compound in DMSO assessed as remaining compound at pH 3 incubated for 24 hrs by HPLC/UV/DAD analysis; assay type: physicochemical; conditions: read-out: Stability
Procedure, shortened: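 Samples at 250 μM (2.5% DMSO) in 50 mM acetic acid, pH 3.0, held 24 h at 25 °C. HPLC/UV/DAD peak area at 254 nm after 24 h divided by area at T0 × 100; triplicate average.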

NIH3T3 = assay: Cytotoxicity against mouse NIH/3T3 cells assessed as cell viability incubated for 24 hrs by neutral red uptake based assay; conditions: NIH3T3, 24 h
Procedure, shortened: (§2)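 NIH3T3 or U-373-MG cells grown in DMEM with 10% FCS at 37 °C, 5% CO2; compound from DMSO stock diluted in complete medium, 4–100 μM, 24 h. Viability by Neutral Red Uptake (3 h NR loading, acetic acid/ethanol extraction, A540), normalised to % control; IC50 reported. Three experiments in six replicates, Student's t test.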

U373 MG = assay: Cytotoxicity against human U373MG cells assessed as cell viability incubated for 24 hrs by neutral red uptake based assay; set-up: species or system U-373MG ATCC; procedure, shortened: as §2
[6] = Metabolic stability in rat liver microsomes assessed as apparent decay constant at 5 uM incubated for 60 mins by UV-Vis spectrophotometry; assay type: ADME, Microsome; conditions: 1 h
[7] = Metabolic stability in rat liver microsomes assessed as intrinsic clearance at 5 uM incubated for 60 mins by UV-Vis spectrophotometry; assay type: ADME, Microsome; conditions: read-out: CLH
[8] = Metabolic stability in rat liver microsomes assessed as half life at 5 uM incubated for 60 mins by UV-Vis spectrophotometry; assay type: ADME, Microsome
[9] = Metabolic stability in human liver microsomes assessed as apparent decay constant at 5 uM incubated for 60 mins by UV-Vis spectrophotometry; assay type: ADME, Microsome; conditions: 1 h
[10] = Metabolic stability in human liver microsomes assessed as intrinsic clearance at 5 uM incubated for 60 mins by UV-Vis spectrophotometry; assay type: ADME, Microsome; conditions: read-out: CLH
[11] = Metabolic stability in human liver microsomes assessed as half life at 5 uM incubated for 60 mins by UV-Vis spectrophotometry; assay type: ADME, Microsome
IMR-32 [12] = assay: Cytotoxicity against human IMR32 cells at 0.1 to 50 uM incubated for 24 hrs by LDH release assay; assay type: cell-based; conditions: imr-32, 24 h
Procedure, shortened: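 IMR 32 cells exposed 24 h to 0.1, 0.5, 1, 5, 10 and 50 μM; LDH release expressed as percent of maximal release from Triton X-100-treated cells (100%). Samples run at least in triplicate, mean ± SD.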

IMR-32 [13] = assay: Antiinflammatory activity in human IMR32 cells assessed as reduction in LPS-induced NF-kappaB-DNA binding at 0.5 and 1 uM preincubated for 24 hrs followed by LPS stimulation and measured after 30 mins by ELISA; assay type: functional, cell-based
Procedure, shortened: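 IMR 32 cells pre-treated 24 h at 0.5 and 1 μM, then challenged with 100 μg/mL LPS for 30 min; NF-κB p65 binding of nuclear extracts to the DNA consensus sequence measured. Mean ± SEM of 3 independent experiments.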

IMR-32 [14] = assay: Antiinflammatory activity in human IMR32 cells assessed as reduction in LPS-induced NF-kappaB-DNA binding at 0.5 and 1 uM preincubated for 24 hrs followed by LPS stimulation and measured after 30 mins by immunoblot analysis; assay type: functional, cell-based
[15] = Retention time of compound in human liver microsomes incubated for 30 mins by HPLC analysis; assay type: ADME, Microsome; conditions: 0.5 h
[16] = target: Cannabinoid receptor 1 (Mus musculus) (UniProt P47746); assay: Displacement of [3H]CP55, 940 from mouse brain membrane CB1 receptor
Sequence of Cannabinoid receptor 1 (Mus musculus) (P47746 whole entry): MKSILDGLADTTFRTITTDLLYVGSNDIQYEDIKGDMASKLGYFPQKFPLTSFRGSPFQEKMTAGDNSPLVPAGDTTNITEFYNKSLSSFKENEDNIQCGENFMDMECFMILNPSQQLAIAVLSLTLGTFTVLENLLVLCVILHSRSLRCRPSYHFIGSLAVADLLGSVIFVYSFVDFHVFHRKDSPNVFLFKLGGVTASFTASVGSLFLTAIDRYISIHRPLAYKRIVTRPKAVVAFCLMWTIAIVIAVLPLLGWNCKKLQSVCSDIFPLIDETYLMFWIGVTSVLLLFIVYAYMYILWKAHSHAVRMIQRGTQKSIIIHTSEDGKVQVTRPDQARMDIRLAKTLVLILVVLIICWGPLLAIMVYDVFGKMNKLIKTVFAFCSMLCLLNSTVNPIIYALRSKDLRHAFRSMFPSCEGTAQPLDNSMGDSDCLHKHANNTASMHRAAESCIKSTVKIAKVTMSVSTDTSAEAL
Procedure, shortened: (§3)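 Mouse brain membrane fraction (18000×g pellet) in 50 mM Tris-HCl, 2 mM Tris-EDTA, 3 mM MgCl2, pH 7.4. Rapid filtration binding with the agonist [³H]CP55,940; nonspecific binding defined with 1 μM unlabelled agonist; compound added directly to the incubation.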

[17] = target: Cannabinoid receptor 2 (Mus musculus) (UniProt P47936); assay: Displacement of [3H]CP55, 940 from mouse brain membrane CB2 receptor; procedure, shortened: as §3
Sequence of Cannabinoid receptor 2 (Mus musculus) (P47936 whole entry): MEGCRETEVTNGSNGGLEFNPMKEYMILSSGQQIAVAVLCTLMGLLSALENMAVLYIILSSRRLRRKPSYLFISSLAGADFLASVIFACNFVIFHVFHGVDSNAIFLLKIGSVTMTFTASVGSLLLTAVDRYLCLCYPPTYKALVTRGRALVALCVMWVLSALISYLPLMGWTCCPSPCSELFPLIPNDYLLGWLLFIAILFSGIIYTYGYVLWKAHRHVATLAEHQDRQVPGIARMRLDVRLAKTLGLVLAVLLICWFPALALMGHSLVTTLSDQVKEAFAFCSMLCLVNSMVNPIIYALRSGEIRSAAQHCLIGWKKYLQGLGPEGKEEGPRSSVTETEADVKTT

[18] = target: T2, Monoglyceride lipase (Mus musculus) (UniProt O35678); assay: Inhibition of MAGL in mouse brain assessed as release of [3H]glycerol using [3H]-2-OG as substrate incubated for 30 mins by scintillation counting method; assay type: tissue-based
T2 sequence (whole entry): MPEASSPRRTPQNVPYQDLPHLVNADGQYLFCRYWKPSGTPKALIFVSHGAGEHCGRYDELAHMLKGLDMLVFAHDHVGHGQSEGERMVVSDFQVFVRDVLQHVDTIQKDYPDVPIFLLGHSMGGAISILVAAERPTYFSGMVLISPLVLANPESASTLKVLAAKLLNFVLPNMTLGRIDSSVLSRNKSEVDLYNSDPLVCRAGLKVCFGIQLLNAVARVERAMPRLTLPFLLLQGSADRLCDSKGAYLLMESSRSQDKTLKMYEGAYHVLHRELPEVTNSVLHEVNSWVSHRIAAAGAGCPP
Procedure, shortened: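 Mouse brain homogenised in 50 mM sodium phosphate pH 8.0 with 0.32 M sucrose, spun sequentially up to 100,000×g. Final supernatant incubated with 10 μM [³H]2-OG at 37 °C for 30 min; stopped with chloroform/methanol and aqueous [³H]glycerol scintillation-counted.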

[19] = Solubility of compound in DMSO at pH 7.4 incubated for […] by HPLC/UV/DAD analysis; assay type: physicochemical; procedure, shortened: as §1
[20] = Mutagenicity in Salmonella typhimurium TA100 assessed as number of revertants at 5 to 230 uM incubated for 2 days by AMES test; assay type: toxicity; conditions: salmonella enterica subsp. enterica serovar typhimurium, 48 h
[21] = Mutagenicity in Salmonella typhimurium TA100 assessed as number of revertants in presence of liver S9 fraction at 5 to 230 uM incubated for 2 days by AMES test; assay type: toxicity, subcellular; conditions: salmonella enterica subsp. enterica serovar typhimurium, s9, 48 h
[22] = Mutagenicity in Salmonella typhimurium TA98 assessed as number of revertants at 5 to 230 uM incubated for 2 days by AMES test; assay type: toxicity; conditions: salmonella enterica subsp. enterica serovar typhimurium, 48 h
[23] = Mutagenicity in Salmonella typhimurium TA98 assessed as number of revertants in presence of liver S9 fraction at 5 to 230 uM incubated for 2 days by AMES test; assay type: toxicity, subcellular; conditions: salmonella enterica subsp. enterica serovar typhimurium, s9, 48 h

SMILES | IC50 [1] [nM] | Ki [2] [nM] | Ki (D(2) dopamine receptor) [nM] | Ki (D(3) dopamine receptor) [nM] | IC50 [3] [nM] | solubility [4] [µM] | remaining at 24 h [5] [%] | IC50 (NIH3T3) [nM] | IC50 (U373 MG) [nM] | K [6] [×10⁻¹ /min] | microsomal CLint at 5 µM [7] [µL/min/mg] | half-life at 5 µM [8] [min] | K [9] [×10⁻¹ /min] | microsomal CLint at 5 µM [10] [µL/min/mg] | half-life at 5 µM [11] [min] | Activity (IMR-32 [12]) | Activity (IMR-32 [13]) | Activity (IMR-32 [14]) | Retention_time [15] [min] | inhibition [16] | other results
Cc1cc(C(N)=O)c(-c2cccc(OC(=O)NCCN3CCN(c4ccccc4)CC3)c2)s1 | 26 | 6.88 | 214 | 148 | 280 |  |  |  |  |  |  |  |  |  |  |  |  |  |  |  | 
NC(=O)c1ccn(-c2cccc(OC(=O)NCCCCCCc3ccccc3)c2)c1 |  |  |  |  |  | 465 (≈ 189 µg/mL) | 92.1 | 75000 | 50000 | 0.01379 | 23.4 | 50.3 | 0.02496 | 41.6 | 27.8 | Non-Toxic | Active | Active | 13.72 |  | 
Cc1cc(C(N)=O)c(-c2cccc(OC(=O)NCCN3CCN(c4ccccc4)CC3)c2)n1C | 175 | 46 |  |  |  |  |  |  |  |  |  |  |  |  |  |  |  |  |  |  | 
Cc1cc(C(N)=O)c(-c2cccc(OC(=O)NCCN3CCN(c4ccccc4)CC3)c2)o1 | 0.89 | 0.23 | 138 | 105 | < 100 | 991 (≈ 444 µg/mL) | 99.9 | 68000 | 23000 | 0.03482 | 59.2 | 19.9 | 0.02842 | 47.4 | 24.4 | Non-Toxic | Active | Active | 9.004 | inactive | pIC50 ([3]; hek293): > 7; inhibition [17]: inactive; inhibition [18]: inactive; solubility [19]: 2 µM (≈ 0.897 µg/mL)
NC(=O)c1ccn(-c2cccc(OC(=O)NCCN3CCN(c4ccccc4)CC3)c2)c1 | 58 | 16 | 186 | 105 | 5300 |  |  | 5000 |  |  |  |  |  |  |  |  |  |  |  | inactive | inhibition [17]: inactive; inhibition [18]: inactive; Activity [20]: Non-Toxic; Activity [21]: Non-Toxic; Activity [22]: Non-Toxic; Activity [23]: Non-Toxic
NC(=O)c1ccn(-c2cccc(NC(=O)NCCN3CCN(c4ccccc4)CC3)c2)c1 | 1600 | 420 |  |  |  |  |  |  |  |  |  |  |  |  |  |  |  |  |  |  | 
